From ChEMBL document CHEMBL4020827, “Targeting Multiple Effector Pathways in Pancreatic Ductal Adenocarcinoma with a G-Quadruplex-Binding Small Molecule” (J Med Chem, 2018) come the findings set out here.

For data set [1], the system named is CAPAN-1. Briefly: Growth inhibition of human Capan1 cells after 96 hrs by SRB assay. The data set is classed as functional, cell-based. Conditions: CAPAN-1, 96 h. An outline of the steps:
(§1)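 Cell lines kept at 37 °C, 5% CO2 in medium with 10% FBS and 2 mM L-glutamine. Compound dissolved in water, filter-sterilised, 10 mM stock diluted into media. Growth read by 96 h sulforhodamine B assay, absorbance at 540 nm. IC50 taken from mean absorbance per concentration as % of untreated wells, >3 individual determinations with standard deviations.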

The subject of data set [2] is MIA PaCa-2. In words: Antitumor activity against human MIAPaCa2 cells xenografted in CD-1 nude mouse assessed as change in tumor volume at 15 mg/kg, iv administered twice weekly for 4 weeks measured on day 62 relative to control. It counts as functional. The method, boiled down:
(§2)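 Female CD-1 nude mice (2-3 months, 20−25 g) given 5 x 10^6 MIA PaCa-2 cells subcutaneously in right flank with Matrigel; dosing began once tumors were established (approx. 13 days, mean 0.05 cm3). Eight mice/group, IV in saline twice weekly for 28 days (8 doses) against a saline group. Tumors measured by calliper (length × width × height × π/6), with body weight. Student's t test.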

Data set [3] deals with BXPC-3. Briefly: Growth inhibition of human BxPC3 cells after 96 hrs by SRB assay. The data set is classed as functional, cell-based. Conditions: BXPC-3, 96 h. The method, boiled down:
as §1
On the technique in general: Sulforhodamine B stains cellular protein and so reports cell mass.

Data set [4] deals with MIA PaCa-2. Briefly: Antitumor activity against human MIAPaCa2 cells xenografted in CD-1 nude mouse assessed as change in tumor volume at 15 mg/kg, iv administered twice weekly for 4 weeks measured on day 29 relative to control. The data set is classed as functional. The method, boiled down: as §2
(A xenograft is tissue or cells of one species grown in another, often human tumour cells in immunodeficient mice.)

A short description of data set [5]: Toxicity in iv dosed CD-1 nude mouse assessed as death measured up to 72 hrs. The data set is classed as organism-based. Conditions: in vivo. An outline of the steps: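 CD1 nude mice, two per group, given single IV doses in saline (10, 20, 30, 35, 40, 45, 50 and 60 mg/kg), with repeat dosing weekly. Watched for adverse effects for up to 72 h. Tolerated dose taken as highest cohort in which all mice survived without observed ill-effects.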

A short description of data set [6]: Binding affinity to 5'-FAM/3'-TAMRA labeled KRAS21 promoter G-quadruplex DNA (unknown origin) assessed as change in melting temperature at 1 uM by FRET assay. An outline of the steps:
(§3)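 FRET melting of FAM/TAMRA dual-labelled promoter G4 oligonucleotides, 400 nM, annealed at 95 °C for 10 min in 60 mM potassium cacodylate (pH 7.4) then cooled to RT. Ligand at 1 μM in solution with 50 mM K+. Fluorescence (ex 450–495, em 515–545 nm) read every 0.5 °C over 30–100 °C with a 30 sec hold per step. ΔTm from curve fitting; triplicate measurements.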

The nature of data set [7]: Binding affinity to 5'-FAM/3'-TAMRA labeled human telomeric F21T G-quadruplex DNA by fluorescence anisotropy titration method. In general terms: Polarisation of emitted light reports the rotation of a fluorescent probe.
The species named for data set [8] is Homo sapiens. Briefly: Binding affinity to 5'-FAM/3'-TAMRA labeled human telomeric F21T G-quadruplex DNA assessed as change in melting temperature at 1 uM by FRET assay. The method, boiled down: (§4)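 FRET melting with FAM/TAMRA dual-labelled oligonucleotides at 400 nM, annealed at 95 °C for 10 min in 60 mM potassium cacodylate pH 7.4 and slowly cooled. Ligand final 1 μM; solution contains 50 mM K+. Fluorescence read every 0.5 °C over 30–100 °C with 30 s hold, excitation 450–495 nm and emission 515–545 nm. ΔTm from curve fitting, triplicate measurements.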

Data set [9] can be described thus: Selectivity index, ratio of IC50 for human WI38 cells to IC50 for human MIAPaCa2 cells. It counts as functional. An outline of the steps:
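SRB growth-inhibition assay over 96 h with compounds dissolved in water; cells grown in 10 % FBS at 37 °C, 5% CO2. Absorbance at 540 nm as a percentage of untreated wells gives the IC50. Values are averages of >3 determinations, with the ratio taken as WI-38 IC50 over MIA PaCa-2 IC50.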

The nature of data set [10]: Binding affinity to 5'-FAM/3'-TAMRA labeled HSP90A promoter G-quadruplex DNA (unknown origin) assessed as change in melting temperature at 1 uM by FRET assay. The method, boiled down: as §3
Data set [11] in a line: Binding affinity to 5'-FAM/3'-TAMRA labeled BCL2 promoter G-quadruplex DNA (unknown origin) assessed as change in melting temperature at 1 uM by FRET assay. The method, boiled down: as §4
The nature of data set [12]: Binding affinity to 5'-FAM/3'-TAMRA labeled T-loop duplex DNA (unknown origin) assessed as change in melting temperature at 1 uM by FRET assay. The method, boiled down:
as §4

A short description of data set [13]: Binding affinity to 5'-FAM/3'-TAMRA labeled HSP90B promoter G-quadruplex DNA (unknown origin) assessed as change in melting temperature at 1 uM by FRET assay. An outline of the steps: as §4
Data set [14] has as its system A549. Briefly: Growth inhibition of human A549 cells after 96 hrs by SRB assay. The data set is classed as functional, cell-based. As to conditions: A549, 96 h. An outline of the steps:
as §1

The subject of data set [15] is MIA PaCa-2. Briefly: Growth inhibition of human MIAPaCa2 cells after 96 hrs by SRB assay. The data set is classed as functional, cell-based. Conditions: MIA PaCa-2, 96 h. The method, boiled down:
as §1

Data set [16] in a line: Binding affinity to 5'-FAM/3'-TAMRA labeled KRAS32 promoter G-quadruplex DNA (unknown origin) assessed as change in melting temperature at 1 uM by FRET assay. An outline of the steps:
as §3

By IC50 is commonly meant the concentration that inhibits the measured activity by half. For the compound `Nc1ccn([C@@H]2O[C@H](CO)[C@@H](O)C2(F)F)c(=O)n1` [GEMCITABINE], the IC50 is 19 nM in data set [1] and 6 nM in data set [3]. The Activity in [2] was -61.7%; in [4] it was -66.7%.
What is called ΔTm is the change in melting temperature against a reference sample. One may read the Kd as a measure of binding affinity in units of concentration. Lower therefore signals higher affinity. With `CN1CCN(CCCNc2cc3c4c(c(NCCCN5CCN(C)CC5)cc5c4c2C(=O)N(CCCN2CCOCC2)C5=O)C(=O)N(CCCN2CCOCC2)C3=O)CC1`, the MTD at 72 h in data set [5] came out at 25 mg/kg. Besides, the shift in melting temperature (ΔTm) was 22.5 °C in data set [6]; 26.6 °C in data set [8]; 33.1 °C in [10]; 26.4 °C in [11]; 4.9 °C in [12]; 28.6 °C in [13]. Besides, in [16], the ΔTm came to 19.8 °C. In data set [7], the Kd was 20 nM. The “Ratio IC50” value in data set [9] came out at 21. The Activity in data set [2] is -56.7%; in [4] it was -66.7%. Moreover, the IC50 in [14] was 19 nM; in [15] it was 11 nM.
